Experimental data published in ChEMBL document CHEMBL2429828, “Discovery of thiazolyl-phthalazinone acetamides as potent glucose uptake activators via high-throughput screening” (Bioorg Med Chem Lett, 2013).
Calls of active or inactive are those of the source. The rule behind the calls is not given here.

What was measured:
[1] = system: L6; assay: Induction of glucose uptake in rat L6 cells pulsed with C14-deoxy glucose at 10 uM after 24 hrs in presence of insulin relative to control; format: functional
Outline: (§1)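 L6 rat skeletal muscle cells grown in MEM alpha with 10% serum, differentiated at confluence in 2% serum, then serum-starved. Treated overnight; after 24 h, pulsed 10 min with 14C-deoxyglucose in presence of insulin. Uptake read by scintillation after lysis with Microscint PS.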

[2] = system: L6; assay: Induction of glucose uptake in rat L6 cells pulsed with C14-deoxy glucose after 24 hrs in presence of insulin; format: functional, cell-based; details: L6, 24 h; outline: as §1
[3] = target: T1, Peroxisome proliferator-activated receptor gamma (Homo sapiens) (UniProt P37231); assay: Transactivation of GAL4 DNA binding domain-fused human PPAR-gamma ligand binding domain transfected in African green monkey CV1 cells after 24 hrs by luciferase reporter gene assay; format: cell-based; details: CV-1
T1 sequence (whole entry): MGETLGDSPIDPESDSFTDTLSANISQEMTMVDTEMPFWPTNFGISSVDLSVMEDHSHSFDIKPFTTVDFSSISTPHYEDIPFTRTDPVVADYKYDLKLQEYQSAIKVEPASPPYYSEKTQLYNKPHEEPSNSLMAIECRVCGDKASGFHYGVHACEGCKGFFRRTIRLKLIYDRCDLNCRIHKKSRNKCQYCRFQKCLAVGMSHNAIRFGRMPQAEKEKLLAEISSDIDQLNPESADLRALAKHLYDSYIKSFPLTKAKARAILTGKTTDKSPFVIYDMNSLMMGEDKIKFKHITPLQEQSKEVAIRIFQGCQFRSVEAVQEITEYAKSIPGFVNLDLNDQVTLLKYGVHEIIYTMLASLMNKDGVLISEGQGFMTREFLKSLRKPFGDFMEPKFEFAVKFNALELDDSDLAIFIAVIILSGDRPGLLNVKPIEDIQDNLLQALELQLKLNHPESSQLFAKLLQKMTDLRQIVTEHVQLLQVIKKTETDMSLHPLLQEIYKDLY
Outline: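 CV-1 cells seeded at 25,000 cells/well, incubated overnight, then transiently co-transfected (Lipofectamine 2000) with Gal4-element luciferase reporter and GAL4 DBD–PPAR-γ LBD plasmid. Compounds added 6 h post-transfection for 24 h, then luminescence read. Values expressed as % of 1 µM rosiglitazone response (set as 100%). Triplicates, repeated twice.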

| Activity [3] [%] | SMILES | fold change (FC) [1] | EC50 [2] [µM] | Activity [1] |
| --- | --- | --- | --- | --- |
|  | Cc1sc(NC(=O)Cc2nn(C)c(=O)c3ccccc23)nc1-c1ccc(Br)cc1 | 3.4 | 0.003 |  |
|  | Cn1nc(CC(=O)Nc2nc(-c3ccccc3O)cs2)c2ccccc2c1=O | 1.3 |  |  |
|  | Cn1nc(CC(=O)Nc2nccc(=O)[nH]2)c2ccccc2c1=O | 1.2 |  |  |
|  | O=C(Cc1nn(CCO)c(=O)c2ccccc12)Nc1nc(-c2ccccc2)cs1 | 0.8 |  |  |
|  | CCOC(=O)c1sc(NC(=O)Cc2nn(C)c(=O)c3ccccc23)nc1C | 0.9 | 0.04 |  |
|  | O=C(Cc1n[nH]c(=O)c2ccccc12)NNC(=O)c1nc(-c2ccccc2)cs1 | 0.9 |  |  |
|  | CCOC(=O)Cc1nn(CC(=O)c2ccccc2)c(=O)c2ccccc12 | 1.1 |  |  |
|  | CN(CCOc1ccc(CC2SC(=O)NC2=O)cc1)c1ccccn1 (centres undefined) [ROSIGLITAZONE] | 1.8 | 4.49 |  |
|  | CCc1oc(NC(=O)Cc2nn(C)c(=O)c3ccccc23)nc1-c1ccccc1 | 1 |  |  |
|  | Cn1nc(CC(=O)Nc2ncc(-c3ccccc3)s2)c2ccccc2c1=O | 1.6 |  |  |
|  | Cn1nc(CC(=O)Nc2nc(-c3ccccc3)c(C(=O)O)s2)c2ccccc2c1=O | 1.3 |  |  |
|  | O=C(O)Cc1nn(CC(=O)c2ccccc2)c(=O)c2ccccc12 | 0.9 |  |  |
|  | Cn1nc(CC(=O)Nc2cc(-c3ccc(F)cc3)on2)c2ccccc2c1=O | 1.3 |  |  |
|  | O=C(Cc1n[nH]c(=O)c2ccccc12)Nc1nc(-c2ccccc2)cs1 | 1.8 | 0.04 |  |
|  | CCOC(=O)c1sc(NC(=O)Cc2nn(C)c(=O)c3ccccc23)nc1-c1ccccc1 | 1.3 |  |  |
|  | Cn1nc(CC(=O)Nc2ccc(Cl)c(C(F)(F)F)c2)c2ccccc2c1=O | 2 | 2.56 |  |
|  | O=C(O)CCCCC(=O)Nc1nc(-c2ccccc2)cs1 |  |  | inactive |
|  | COc1ccc2c(oc3ccccc32)c1NC(=O)Cc1nn(C)c(=O)c2ccccc12 | 1.3 |  |  |
|  | Cn1nc(CC(=O)Nc2nc(-c3ccc(Br)cc3)cs2)c2ccccc2c1=O | 3.6 | 0.1 |  |

| Activity [3] [%] | SMILES | fold change (FC) [1] | EC50 [2] [µM] | Activity [1] |
| --- | --- | --- | --- | --- |
|  | Cn1nc(CC(=O)NCc2n[nH]c(=O)c3ccccc23)c2ccccc2c1=O | 0.8 |  |  |
|  | CCOC(=O)CN(C(=O)Cc1nn(C)c(=O)c2ccccc12)c1nc(-c2ccccc2)cs1 | 1.9 | 0.28 |  |
|  | Nc1nc(-c2ccccc2)cs1 |  |  | inactive |
| 1 | COc1ccc(-c2nc(NC(=O)Cc3nn(C)c(=O)c4ccccc34)sc2C)cc1 | 2.9 | 0.009 |  |
|  | O=C(O)Cc1nnc(O)c2ccccc12 |  |  | inactive |
|  | Cn1nc(CC(=O)Nc2nccc3ccccc23)c2ccccc2c1=O | 4.9 | 0.17 |  |
|  | Cn1nc(CC(=O)NC23CC4CC(CC(O)(C4)C2)C3)c2ccccc2c1=O | 0.7 |  |  |
| 0.3 | Cn1nc(CC(=O)Nc2nc(-c3ccccc3)cs2)c2ccccc2c1=O | 1.8 | 0.07 |  |
|  | Cn1nc(CC(=O)Nc2nc(-c3ccc(F)cc3)cs2)c2ccccc2c1=O | 2.7 |  |  |
|  | NNC(=O)Cc1n[nH]c(=O)c2ccccc12 |  |  | inactive |
|  | COC(=O)CCCCC(=O)N(C)c1nc(-c2ccccc2)cs1 | 1.2 |  |  |
|  | Cc1sc(NC(=O)Cc2nn(C)c(=O)c3ccccc23)nc1-c1ccccc1 | 3.4 | 0.01 |  |
|  | CCOC(=O)Cc1nnc(O)c2ccccc12 |  |  | inactive |
|  | Cn1nc(CC(=O)Nc2nc(-c3ccc(C(F)(F)F)cc3)cs2)c2ccccc2c1=O | 3.2 |  |  |
|  | Cn1nc(CC(=O)Nc2nc(-c3ccc(Cl)cc3)cs2)c2ccccc2c1=O | 3.4 |  |  |
|  | CN(C(=O)CCCCC(=O)O)c1nc(-c2ccccc2)cs1 | 0.9 |  |  |
|  | Cn1nc(CC(=O)Nc2ncc(-c3ccccc3)c(=O)[nH]2)c2ccccc2c1=O | 1.9 | 7.47 |  |
|  | CN(C(=O)Cc1nn(C)c(=O)c2ccccc12)c1nc(-c2ccccc2)cs1 | 1.8 | 5.96 |  |
|  | Cn1nc(CC(=O)Nc2nccs2)c2ccccc2c1=O | 1.7 | 0.12 |  |
